Experimental data from ChEMBL document CHEMBL4371012, “Development of Macrocyclic Peptides Containing Epoxyketone with Oral Availability as Proteasome Inhibitors” (J Med Chem, 2018).
Activity calls are given as the source filed them. The calls are words filed in the database; no cut-off is given here.

What was measured:
[1] = target: T1, Proteasome Macropain subunit MB1 (Homo sapiens, UniProt P28074); test: Inhibition of human 20S proteasome chymotrypsin-like activity using Suc-Leu-Leu-Val-Tyr-AMC as substrate pretreated for 15 mins followed by substrate addition by fluorescence assay
T1 sequence (P28074 whole entry): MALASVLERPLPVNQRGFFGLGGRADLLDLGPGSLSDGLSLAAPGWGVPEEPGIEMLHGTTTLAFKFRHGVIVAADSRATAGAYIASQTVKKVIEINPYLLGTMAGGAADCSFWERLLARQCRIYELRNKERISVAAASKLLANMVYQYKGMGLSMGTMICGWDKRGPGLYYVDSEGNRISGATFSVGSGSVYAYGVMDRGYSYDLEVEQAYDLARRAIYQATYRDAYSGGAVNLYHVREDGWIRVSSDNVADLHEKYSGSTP

[2] = Metabolic stability in mouse liver microsomes assessed as parent compound remaining at 100 uM after 5 mins by LC-MS/MS analysis; format: ADME, Microsome; conditions: read-out: Stability
RPMI-8226 = test: Antiproliferative activity against human RPMI8226 cells after 72 hrs by MTS assay; format: functional, cell-based; conditions: RPMI-8226, 72 h
MM1.S = test: Antiproliferative activity against human MM1S cells after 72 hrs by MTS assay; format: functional, cell-based
[3] = Apparent permeability from apical to basolateral side in human Caco2 cells measured at 90 mins time interval by LC-MS/MS analysis; conditions: Caco-2
[4] = Apparent permeability from basolateral to apical side in human Caco2 cells measured at 90 mins time interval by LC-MS/MS analysis; conditions: Caco-2
[5] = Efflux ratio of apparent permeability in human Caco2 cells measured at 90 mins time interval by LC-MS/MS analysis; conditions: Caco-2
MV4-11 = test: Antiproliferative activity against human MV4-11 cells after 72 hrs by MTS assay; format: functional, cell-based; conditions: MV4-11, 72 h
[6] = Metabolic stability in mouse liver microsomes assessed as parent compound remaining at 100 uM after 30 mins by LC-MS/MS analysis; format: ADME, Microsome; conditions: read-out: Stability
Outline: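 After the microsomal incubation, the clear supernatant was analysed by ESI LC-MS. The read-out was the relative peak area of each parent compound.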

Mus musculus [7] = test: In vivo inhibition of 20S proteasome chymotrypsin-like activity in Balb/c mouse blood at 100 mg/kg, po measured at 2 to 24 hrs post dose using LLVY-AMC as substrate by fluorescence assay; format: functional, organism-based
Outline: (§1)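 BALB/c mice dosed orally in 0.5% CMC-Na vehicle. Blood was sampled at 2 and 24 h after dosing for proteasome chymotrypsin-like activity.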

Mus musculus [8] = test: In vivo inhibition of 20S proteasome chymotrypsin-like activity in Balb/c mouse blood at 30 mg/kg, po measured at 2 to 24 hrs post dose using LLVY-AMC as substrate by fluorescence assay; format: functional, organism-based; outline: as §1
[9] = Clearance in ICR mouse at 5 mg/kg, iv by LC-MS/MS analysis; format: ADME, organism-based; conditions: in vivo
[10] = Volume of distribution at steady state in ICR mouse at 5 mg/kg, iv by LC-MS/MS analysis; format: ADME, organism-based; conditions: in vivo, read-out: Vdss
[11] = Half life in ICR mouse at 5 mg/kg, iv by LC-MS/MS analysis; format: ADME, organism-based; conditions: in vivo
[12] = AUC (0 to t) in ICR mouse at 5 mg/kg, iv after 1 hr by LC-MS/MS analysis; format: ADME, organism-based; parameters: time < 1 hr, dose 5 mg/kg, route intravenous; conditions: in vivo
[13] = Cmax in ICR mouse at 25 mg/kg, po via gavage by LC-MS/MS analysis; format: ADME, organism-based; parameters: dose 25 mg/kg, route oral; conditions: in vivo
[14] = Tmax in ICR mouse at 25 mg/kg, po via gavage by LC-MS/MS analysis; format: ADME, organism-based; conditions: in vivo
[15] = AUC (0 to t) in ICR mouse at 25 mg/kg, po via gavage after 1 hr by LC-MS/MS analysis; format: ADME, organism-based; parameters: time < 1 hr, dose 25 mg/kg, route oral; conditions: in vivo
[16] = Oral bioavailability in ICR mouse at 25 mg/kg via gavage by LC-MS/MS analysis; format: ADME, organism-based; conditions: in vivo

IC50 [1] [nM]	IC50 (RPMI-8226) [nM]	IC50 (MM1.S) [nM]	IC50 (MV4-11) [nM]	SMILES	also measured
436	–	–	–	COC[C@@H]1NC(=O)c2cc(Cl)ccc2OCCCCCCOC[C@@H](C(=O)N[C@@H](Cc2ccccc2)C(=O)[C@@]2(C)CO2)NC1=O	remaining at 5 min, 100 µM [2]: < 5%
248	> 100	37	–	COC[C@@H]1NC(=O)c2ncccc2OCCCCCCOC[C@@H](C(=O)N[C@@H](Cc2ccccc2)C(=O)[C@@]2(C)CO2)NC1=O	–
–	–	–	–	CC[C@H]1OC(=O)[C@H](C)[C@@H](O[C@H]2C[C@@](C)(OC)[C@@H](O)[C@H](C)O2)[C@H](C)[C@@H](O[C@@H]2O[C@H](C)C[C@H](N(C)C)[C@H]2O)[C@](C)(O)C[C@@H](C)C(=O)[C@H](C)[C@@H](O)[C@]1(C)O [ERYTHROMYCIN]	Papp A→B at 1.5 h [3]: < 0.19 ×10⁻⁶ cm/s; Papp B→A at 1.5 h [4]: 15.1 ×10⁻⁶ cm/s; efflux ratio at 1.5 h [5]: > 79.5
352	350	172	421	COC[C@@H]1NC(=O)[C@@H]2CCCN2C(=O)CCCCCOC[C@@H](C(=O)N[C@@H](Cc2ccccc2)C(=O)[C@@]2(C)CO2)NC1=O	–
25	10	3	9	COC[C@@H]1NC(=O)c2cccc(F)c2OCCCCCCOC[C@@H](C(=O)N[C@@H](Cc2ccccc2)C(=O)[C@@]2(C)CO2)NC1=O	–
162	> 100	53	–	COC[C@@H]1NC(=O)c2ccc(C)cc2OCCCCCCOC[C@@H](C(=O)N[C@@H](Cc2ccccc2)C(=O)[C@@]2(C)CO2)NC1=O	–
100	> 100	43	26	COC[C@@H]1NC(=O)c2ccc(Cl)cc2OCCCCCCOC[C@@H](C(=O)N[C@@H](Cc2ccccc2)C(=O)[C@@]2(C)CO2)NC1=O	–
20	3	2	3	COC[C@@H]1NC(=O)c2cnn(C)c2CCCCCCOC[C@@H](C(=O)N[C@@H](Cc2ccccc2)C(=O)[C@@]2(C)CO2)NC1=O	remaining at 0.5 h, 100 µM [6]: 48%
54	> 100	58	36	COC[C@@H]1NC(=O)c2ccccc2OCCCCCCOC[C@@H](C(=O)N[C@@H](Cc2ccccc2)C(=O)[C@@]2(C)CO2)NC1=O	remaining at 5 min, 100 µM [2]: < 5%; inhibition (Mus musculus [7]): Active; inhibition (Mus musculus [8]): inactive; clearance [9]: 67.2 mL/min/kg; Vd [10]: 0.62 L/kg; half-life [11]: 9.6 min; AUC(0-t) at 1 h [12]: 1240 ng·h/mL; Cmax [13]: 519 ng/mL; Tmax [14]: 4.8 min; AUC(0-t) at 1 h [15]: 133 ng·h/mL; bioavailability [16]: 2.15%
–	–	–	–	COCCc1ccc(OCC(O)CNC(C)C)cc1 (centres undefined) [METOPROLOL]	Papp A→B at 1.5 h [3]: 35.2 ×10⁻⁶ cm/s; Papp B→A at 1.5 h [4]: 25.9 ×10⁻⁶ cm/s; efflux ratio at 1.5 h [5]: 0.74
116	55	12	33	COC[C@@H]1NC(=O)c2ccccc2OCCOCCOC[C@@H](C(=O)N[C@@H](Cc2ccccc2)C(=O)[C@@]2(C)CO2)NC1=O	–
51	32	11	–	COC[C@@H]1NC(=O)c2cccc(c2)OCCCCCCCCOC[C@@H](C(=O)N[C@@H](Cc2ccccc2)C(=O)[C@@]2(C)CO2)NC1=O	–
4	5	3	6	COC[C@@H]1NC(=O)c2cccc(OC)c2OCCCCCCOC[C@@H](C(=O)N[C@@H](Cc2ccccc2)C(=O)[C@@]2(C)CO2)NC1=O	remaining at 5 min, 100 µM [2]: < 5%
25	5	2	5	COC[C@@H]1NC(=O)c2ccnn2CCCCCCCOC[C@@H](C(=O)N[C@@H](Cc2ccccc2)C(=O)[C@@]2(C)CO2)NC1=O	–
392	> 100	65	36	COC[C@@H]1NC(=O)c2sc(C)nc2OCCCCCCOC[C@@H](C(=O)N[C@@H](Cc2ccccc2)C(=O)[C@@]2(C)CO2)NC1=O	–
460	–	–	–	COC[C@@H]1NC(=O)c2ccccc2OCCCCCCCCCOC[C@@H](C(=O)N[C@@H](Cc2ccccc2)C(=O)[C@@]2(C)CO2)NC1=O	–

IC50 [1] [nM]	IC50 (RPMI-8226) [nM]	IC50 (MM1.S) [nM]	IC50 (MV4-11) [nM]	SMILES	also measured
37	5	2	5	COC[C@@H]1NC(=O)c2nccn2CCCCCCCOC[C@@H](C(=O)N[C@@H](Cc2ccccc2)C(=O)[C@@]2(C)CO2)NC1=O	–
32	20	6	4	COC[C@@H]1NC(=O)c2cnn(C)c2OCCCCCCOC[C@@H](C(=O)N[C@@H](Cc2ccccc2)C(=O)[C@@]2(C)CO2)NC1=O	remaining at 0.5 h, 100 µM [6]: 63%
253	> 100	43	–	COC[C@@H]1NC(=O)c2ccc(OC)cc2OCCCCCCOC[C@@H](C(=O)N[C@@H](Cc2ccccc2)C(=O)[C@@]2(C)CO2)NC1=O	–
257	128	63	131	COC[C@@H]1NC(=O)c2sccc2OCCCCCCOC[C@@H](C(=O)N[C@@H](Cc2ccccc2)C(=O)[C@@]2(C)CO2)NC1=O	–
14	73	32	66	COC[C@@H]1NC(=O)c2ccccc2OCCCCCCC[C@@H](C(=O)N[C@@H](Cc2ccccc2)C(=O)[C@@]2(C)CO2)NC1=O	–
21	74	29	13	COC[C@@H]1NC(=O)c2ccccc2OCCCCCOC[C@@H](C(=O)N[C@@H](Cc2ccccc2)C(=O)[C@@]2(C)CO2)NC1=O	–
35	120	137	72	COC[C@@H]1NC(=O)c2ccccc2OCCCCCCCC[C@@H](C(=O)N[C@@H](Cc2ccccc2)C(=O)[C@@]2(C)CO2)NC1=O	–
16	2	3	2	COC[C@@H]1NC(=O)c2ccnn2CCCCCCOC[C@@H](C(=O)N[C@@H](Cc2ccccc2)C(=O)[C@@]2(C)CO2)NC1=O	remaining at 0.5 h, 100 µM [6]: 75%; inhibition (Mus musculus [8]): Active; clearance [9]: 107 mL/min/kg; Vd [10]: 0.48 L/kg; half-life [11]: 6 min; AUC(0-t) at 1 h [12]: 784 ng·h/mL; Cmax [13]: 325 ng/mL; Tmax [14]: 4.8 min; AUC(0-t) at 1 h [15]: 141 ng·h/mL; bioavailability [16]: 3.72%
63	> 100	78	39	COC[C@@H]1NC(=O)c2ccccc2OCCCCCCCOC[C@@H](C(=O)N[C@@H](Cc2ccccc2)C(=O)[C@@]2(C)CO2)NC1=O	–
370	82	43	130	COC[C@@H]1NC(=O)c2ccccc2OCCOCCOCCOC[C@@H](C(=O)N[C@@H](Cc2ccccc2)C(=O)[C@@]2(C)CO2)NC1=O	–
–	19	9	28	COC[C@H](NC(=O)c1cnc(C)s1)C(=O)N[C@@H](COC)C(=O)N[C@@H](Cc1ccccc1)C(=O)[C@@]1(C)CO1 [OPROZOMIB]	remaining at 0.5 h, 100 µM [6]: 60%; inhibition (Mus musculus [8]): Active; clearance [9]: 164 mL/min/kg; Vd [10]: 0.51 L/kg; half-life [11]: 2.4 min; AUC(0-t) at 1 h [12]: 506 ng·h/mL; Cmax [13]: 261 ng/mL; Tmax [14]: 13.2 min; AUC(0-t) at 1 h [15]: 142 ng·h/mL; bioavailability [16]: 5.61%
36	> 100	65	49	COC[C@@H]1NC(=O)c2ccccc2OCCCCOC[C@@H](C(=O)N[C@@H](Cc2ccccc2)C(=O)[C@@]2(C)CO2)NC1=O	–
346	–	–	–	COC[C@@H]1NC(=O)c2ccccc2OCCCCCCCCOC[C@@H](C(=O)N[C@@H](Cc2ccccc2)C(=O)[C@@]2(C)CO2)NC1=O	–
14	13	4	11	COC[C@@H]1NC(=O)c2cccn2CCCCCCOC[C@@H](C(=O)N[C@@H](Cc2ccccc2)C(=O)[C@@]2(C)CO2)NC1=O	remaining at 5 min, 100 µM [2]: < 5%
232	–	–	–	COC[C@@H]1NC(=O)c2cccnc2OCCCCCCOC[C@@H](C(=O)N[C@@H](Cc2ccccc2)C(=O)[C@@]2(C)CO2)NC1=O	–
205	> 100	69	–	COC[C@@H]1NC(=O)c2ccc(F)cc2OCCCCCCOC[C@@H](C(=O)N[C@@H](Cc2ccccc2)C(=O)[C@@]2(C)CO2)NC1=O	–
